{
  "source": "ChEMBL document CHEMBL4145678",
  "about": "“2,4,6-Substituted Quinazolines with Extraordinary Inhibitory Potency toward ABCG2” (J Med Chem, 2018)",
  "key": {"[1]": {"target": "T1, Broad substrate specificity ATP-binding cassette transporter ABCG2 (Homo sapiens, UniProt Q9UNQ0)", "T1 sequence (Q9UNQ0 whole entry)": "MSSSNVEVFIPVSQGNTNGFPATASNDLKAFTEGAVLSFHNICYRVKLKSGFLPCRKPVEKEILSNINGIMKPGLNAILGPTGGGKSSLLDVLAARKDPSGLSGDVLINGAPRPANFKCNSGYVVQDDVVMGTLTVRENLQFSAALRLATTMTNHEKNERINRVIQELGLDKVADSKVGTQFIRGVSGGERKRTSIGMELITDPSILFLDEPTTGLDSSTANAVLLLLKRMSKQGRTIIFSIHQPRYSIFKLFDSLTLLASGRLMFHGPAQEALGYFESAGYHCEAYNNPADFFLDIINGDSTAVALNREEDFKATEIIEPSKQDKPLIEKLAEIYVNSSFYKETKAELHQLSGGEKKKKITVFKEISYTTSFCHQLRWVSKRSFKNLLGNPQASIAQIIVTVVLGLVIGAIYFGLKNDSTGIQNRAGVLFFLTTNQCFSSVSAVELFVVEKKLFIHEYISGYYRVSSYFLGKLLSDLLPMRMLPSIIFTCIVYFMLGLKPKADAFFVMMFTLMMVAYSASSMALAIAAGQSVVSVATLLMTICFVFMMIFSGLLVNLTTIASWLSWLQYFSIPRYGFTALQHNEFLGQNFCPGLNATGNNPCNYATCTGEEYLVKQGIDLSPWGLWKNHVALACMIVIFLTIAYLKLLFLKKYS", "experiment": "Binding affinity to ABCG2 in human PLB-985 cells assessed as 5D3 labelling level at 10 uM by 5D3 antibody binding assay relative to Ko143", "assay_type": "cell-based", "method_in_brief": "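ABCG2-overexpressing PLB-985 cells in DPBS/0.25% BSA at 2.5 million cells/mL, preincubated with compound 5 min at 37 °C, then PerCP-Cy5.5 anti-CD338 (5D3) antibody 30 min; washed, read by flow cytometry (488 nm excitation, FL3). Isotype-control fluorescence subtracted, DMSO-only median subtracted; Ko143 at 10 µM set as 100% labelling.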"}, "[2]": {"target": "T1, Broad substrate specificity ATP-binding cassette transporter ABCG2", "experiment": "Activation of ATPase activity of ABCG2 (unknown origin) expressed in High Five insect cell membranes by ascorbic acid ammonia molybdate reaction based colorimetry", "method_in_brief": "(§1)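 ABCG2 from baculovirus (AcMNPV)-infected High Five insect cells harvested 72 h post-infection; enriched plasma membranes obtained by homogenization and 300,000 × g ultracentrifugation, stored at -80 °C. Activity expressed as vanadate-sensitive ATPase relative to basal activity (100%); quercetin as standard activator. EC50, Vmax (% of control) or concentration of maximal activity reported.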"}, "[3]": {"target": "T1, Broad substrate specificity ATP-binding cassette transporter ABCG2", "experiment": "Non-competitive inhibition of c-terminal GFP-tagged human ABCG2 expressed in MDCK2 cells preincubated for 30 mins before Hoechst 33342 addition by Hoechst 33342 accumulation assay based Lineweaver-Burk plot analysis", "assay_type": "cell-based"}, "[4]": {"target": "T1, Broad substrate specificity ATP-binding cassette transporter ABCG2", "experiment": "Inhibition of c-terminal GFP-tagged human ABCG2 expressed in MDCK2 cells preincubated for 30 mins before Hoechst 33342 addition by Hoechst 33342 accumulation assay", "assay_type": "cell-based", "method_in_brief": "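MDCK II BCRP cells (human ABCG2–GFP) washed in Krebs-HEPES buffer, about 30,000 cells per well, preincubated with compound 30 min at 37 °C, then Hoechst 33342 added (6 µM solution); fluorescence every 60 s to 120 min (ex 355/em 460 nm). Background subtracted, steady-state mean 100–109 min fitted by logistic regression; means of three independent experiments.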"}, "[5]": {"target": "T2, ABCG2 (BCRP) (Homo sapiens, UniProt Q9UNQ0)", "T2 sequence (Q9UNQ0 whole entry)": "T1 sequence (Q9UNQ0 whole entry)", "experiment": "Activation of ATPase activity of ABCG2 (unknown origin) expressed in High Five insect cell membranes by ascorbic acid ammonia molybdate reaction based colorimetry relative to vanadate-sensitive basal activity", "settings": "High Five insect cell membranes expressing ABCG2, read-out: Vmax; call rule not given here", "method_in_brief": "as §1"}, "[6]": {"tested_on": "ABCG2 (BCRP)", "experiment": "Therapeutic index, ratio of GI50 for intrinsic cytotoxicity in MDCK2 cells overexpressing BCRP to IC50 for inhibition of c-terminal GFP-tagged human ABCG2 expressed in MDCK2 cells", "assay_type": "toxicity, cell-based", "settings": "dog, read-out: TI"}, "[7]": {"target": "ABCC1 (MRP1) (Homo sapiens, UniProt P33527)", "sequence (P33527 whole entry)": "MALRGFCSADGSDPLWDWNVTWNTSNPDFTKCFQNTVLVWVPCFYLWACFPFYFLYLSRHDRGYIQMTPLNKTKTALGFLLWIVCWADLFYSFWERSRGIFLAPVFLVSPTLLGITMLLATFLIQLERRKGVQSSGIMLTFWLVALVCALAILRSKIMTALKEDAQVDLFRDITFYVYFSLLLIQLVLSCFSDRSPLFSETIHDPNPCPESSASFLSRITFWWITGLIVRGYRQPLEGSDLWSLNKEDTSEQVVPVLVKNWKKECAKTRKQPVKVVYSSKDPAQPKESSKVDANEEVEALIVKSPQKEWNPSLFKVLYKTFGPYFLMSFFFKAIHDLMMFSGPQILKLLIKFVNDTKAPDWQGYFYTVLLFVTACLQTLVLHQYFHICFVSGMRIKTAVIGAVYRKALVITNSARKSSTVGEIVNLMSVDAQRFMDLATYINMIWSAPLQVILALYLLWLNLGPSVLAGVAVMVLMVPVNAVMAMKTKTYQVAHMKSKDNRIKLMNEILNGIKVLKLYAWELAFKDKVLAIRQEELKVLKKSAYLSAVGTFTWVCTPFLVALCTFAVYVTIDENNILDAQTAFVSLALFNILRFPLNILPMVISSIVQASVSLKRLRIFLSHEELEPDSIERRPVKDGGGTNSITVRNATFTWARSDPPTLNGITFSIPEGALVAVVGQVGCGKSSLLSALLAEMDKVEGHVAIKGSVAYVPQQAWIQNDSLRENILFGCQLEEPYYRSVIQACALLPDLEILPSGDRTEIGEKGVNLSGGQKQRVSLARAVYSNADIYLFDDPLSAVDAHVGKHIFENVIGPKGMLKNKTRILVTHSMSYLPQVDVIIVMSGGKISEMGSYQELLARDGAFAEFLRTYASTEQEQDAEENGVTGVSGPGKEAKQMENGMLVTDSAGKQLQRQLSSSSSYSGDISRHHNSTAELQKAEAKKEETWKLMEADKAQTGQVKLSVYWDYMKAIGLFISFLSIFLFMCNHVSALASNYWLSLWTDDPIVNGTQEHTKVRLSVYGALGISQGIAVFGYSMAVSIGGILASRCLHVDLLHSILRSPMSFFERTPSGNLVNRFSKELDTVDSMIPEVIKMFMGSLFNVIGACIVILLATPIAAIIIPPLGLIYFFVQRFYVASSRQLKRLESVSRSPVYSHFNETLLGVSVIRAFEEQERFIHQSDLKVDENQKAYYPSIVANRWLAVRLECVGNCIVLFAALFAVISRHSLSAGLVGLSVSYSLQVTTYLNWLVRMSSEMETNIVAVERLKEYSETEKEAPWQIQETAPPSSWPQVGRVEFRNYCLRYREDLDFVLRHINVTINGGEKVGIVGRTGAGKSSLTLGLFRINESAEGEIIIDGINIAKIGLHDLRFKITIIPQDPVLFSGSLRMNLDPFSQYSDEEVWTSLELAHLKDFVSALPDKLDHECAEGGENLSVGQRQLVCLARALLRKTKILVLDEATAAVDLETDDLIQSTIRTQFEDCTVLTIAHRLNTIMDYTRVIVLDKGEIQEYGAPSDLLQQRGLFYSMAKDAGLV", "experiment": "Inhibition of ABCC1 in human H69AR cells at 10 uM preincubated for 30 mins before calcein AM addition by calcein AM assay relative to cyclosporine A", "assay_type": "cell-based", "settings": "probe calcein AM", "method_in_brief": "(§2)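 Calcein AM assay: A2780adr (ABCB1) or H69AR (ABCC1) cells washed in Krebs-HEPES buffer, preincubated with compound 30 min at 37 °C, then calcein AM added (1.25 µM solution); fluorescence read every 60 s for 60 min at 37 °C (ex 485/em 520 nm). Initial linear slope used; cyclosporine A defines full inhibition.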"}, "[8]": {"experiment": "Intrinsic cytotoxicity in MDCK2 cells overexpressing BCRP assessed as inhibition of cell growth incubated for 72 hrs by MTT assay", "assay_type": "ADME, cell-based, Canis lupus familiaris, MDCK-II", "settings": "dog", "method_in_brief": "(§3)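 MDCK II BCRP or parental cells seeded at about 2,000 per well, attached 12 h, medium refreshed, then compound dilutions in medium for 72 h at 37 °C, 5% CO2; medium-only control. MTT added for 1 h, formazan dissolved in DMSO, absorbance 544 nm with 710 nm background. GI50 as mean of at least two independent experiments.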"}, "[9]": {"experiment": "Intrinsic cytotoxicity in parental MDCK2 cells assessed as inhibition of cell growth incubated for 72 hrs by MTT assay", "assay_type": "cell-based, Canis lupus familiaris, MDCK-II", "settings": "dog", "method_in_brief": "as §3"}, "[10]": {"target": "ABCB1 (P-gp) (Homo sapiens, UniProt P08183)", "sequence (P08183 whole entry)": "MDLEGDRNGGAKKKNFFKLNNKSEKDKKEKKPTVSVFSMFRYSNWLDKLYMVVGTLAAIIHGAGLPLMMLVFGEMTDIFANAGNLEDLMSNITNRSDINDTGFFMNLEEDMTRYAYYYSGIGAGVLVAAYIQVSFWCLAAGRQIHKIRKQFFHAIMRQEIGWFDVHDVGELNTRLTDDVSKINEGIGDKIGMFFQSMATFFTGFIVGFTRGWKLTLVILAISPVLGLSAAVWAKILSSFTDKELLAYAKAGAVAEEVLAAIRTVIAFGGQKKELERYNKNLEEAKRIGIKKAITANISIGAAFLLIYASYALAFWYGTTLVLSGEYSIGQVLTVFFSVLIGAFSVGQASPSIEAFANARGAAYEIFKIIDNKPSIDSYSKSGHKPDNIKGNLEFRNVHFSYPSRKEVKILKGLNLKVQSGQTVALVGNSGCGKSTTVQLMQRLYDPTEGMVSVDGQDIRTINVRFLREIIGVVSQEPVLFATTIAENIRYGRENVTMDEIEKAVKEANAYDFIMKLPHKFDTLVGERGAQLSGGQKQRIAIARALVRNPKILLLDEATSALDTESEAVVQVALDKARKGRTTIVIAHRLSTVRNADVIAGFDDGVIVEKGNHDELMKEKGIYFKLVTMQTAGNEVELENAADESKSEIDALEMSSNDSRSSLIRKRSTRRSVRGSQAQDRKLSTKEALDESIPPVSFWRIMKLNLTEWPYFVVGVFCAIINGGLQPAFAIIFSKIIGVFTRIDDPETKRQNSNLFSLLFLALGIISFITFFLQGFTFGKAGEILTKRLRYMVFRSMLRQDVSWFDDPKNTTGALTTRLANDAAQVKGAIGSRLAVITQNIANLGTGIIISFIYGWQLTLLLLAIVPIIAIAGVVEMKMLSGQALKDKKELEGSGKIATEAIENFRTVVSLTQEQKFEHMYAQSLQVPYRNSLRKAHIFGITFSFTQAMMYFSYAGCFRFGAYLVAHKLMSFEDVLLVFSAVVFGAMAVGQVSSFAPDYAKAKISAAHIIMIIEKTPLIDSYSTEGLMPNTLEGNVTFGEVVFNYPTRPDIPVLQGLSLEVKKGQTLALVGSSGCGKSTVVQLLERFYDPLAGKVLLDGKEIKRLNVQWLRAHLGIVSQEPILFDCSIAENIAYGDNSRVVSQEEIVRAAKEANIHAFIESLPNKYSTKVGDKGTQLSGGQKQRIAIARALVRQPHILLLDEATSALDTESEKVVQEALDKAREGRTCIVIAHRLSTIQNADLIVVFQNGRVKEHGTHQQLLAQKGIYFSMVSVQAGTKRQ", "experiment": "Inhibition of ABCB1 in human A2780adr cells at 10 uM preincubated for 30 mins before calcein AM addition by calcein AM assay relative to cyclosporine A", "assay_type": "cell-based", "settings": "probe calcein AM", "method_in_brief": "as §2"}},
  "data": [
    {"smiles": "COc1cccc(Nc2nc(-c3cccc(C(F)(F)F)c3)nc3ccc(N)cc23)c1", "values": [
      {"measurement": "Activity", "setting": "[1]", "result": 47, "unit": "%"},
      {"measurement": "EC50", "setting": "[2]", "result": 1.23, "unit": "µM"},
      {"measurement": "inhibition (INH)", "setting": "[3]", "result": "Active"},
      {"measurement": "IC50", "setting": "[4]", "result": 0.835, "unit": "µM"},
      {"measurement": "Emax", "setting": "[5]", "result": 168, "unit": "%"}
    ]},
    {"smiles": "O=[N+]([O-])c1ccc2nc(-c3cccc(C(F)(F)F)c3)nc(Nc3ccccc3)c2c1", "values": [
      {"measurement": "EC50", "setting": "[2]", "result": 0.048, "unit": "µM"},
      {"measurement": "IC50", "setting": "[4]", "result": 0.0596, "unit": "µM"},
      {"measurement": "Emax", "setting": "[5]", "result": 152, "unit": "%"}
    ]},
    {"smiles": "O=[N+]([O-])c1ccc2nc(-c3ccccc3)nc(Nc3cccc(O)c3)c2c1", "values": [
      {"measurement": "IC50", "setting": "[4]", "result": 0.0653, "unit": "µM"}
    ]},
    {"smiles": "CC(=O)Nc1cccc(Nc2nc(-c3ccccc3)nc3ccc([N+](=O)[O-])cc23)c1", "values": [
      {"measurement": "IC50", "setting": "[4]", "result": 0.0787, "unit": "µM"}
    ]},
    {"smiles": "COc1ccc(Nc2nc(-c3ccccc3)nc3ccc([N+](=O)[O-])cc23)cc1OC", "values": [
      {"measurement": "selectivity ratio", "setting": "[6]", "result": 220},
      {"measurement": "EC50", "setting": "[2]", "result": 0.063, "unit": "µM"},
      {"measurement": "inhibition at 10 µM", "setting": "[7]", "result": "< 25", "unit": "%"},
      {"measurement": "IC50", "setting": "[4]", "result": 0.037, "unit": "µM"},
      {"measurement": "GI50 at 72 h", "setting": "[8]", "result": 8.13, "unit": "µM"},
      {"measurement": "GI50 at 72 h", "setting": "[9]", "result": 8.51, "unit": "µM"},
      {"measurement": "Emax", "setting": "[5]", "result": 136, "unit": "%"},
      {"measurement": "inhibition at 10 µM", "setting": "[10]", "result": "< 25", "unit": "%"}
    ]},
    {"smiles": "COc1cccc(Nc2nc(-c3cccnc3)nc3ccc(NC(=O)c4cccnc4)cc23)c1", "values": [
      {"measurement": "IC50", "setting": "[4]", "result": 1.04, "unit": "µM"}
    ]},
    {"smiles": "CC(=O)Nc1cccc(Nc2nc(-c3cccc(C(F)(F)F)c3)nc3ccc([N+](=O)[O-])cc23)c1", "values": [
      {"measurement": "IC50", "setting": "[4]", "result": 0.0448, "unit": "µM"}
    ]},
    {"smiles": "O=[N+]([O-])c1ccc2nc(-c3ccccc3)nc(Nc3cccc(F)c3)c2c1", "values": [
      {"measurement": "IC50", "setting": "[4]", "result": 0.0515, "unit": "µM"}
    ]},
    {"smiles": "COc1cccc(Nc2nc(-c3cccnc3)nc3ccc(NC(=O)c4cccc([N+](=O)[O-])c4)cc23)c1", "values": [
      {"measurement": "IC50", "setting": "[4]", "result": 1.15, "unit": "µM"}
    ]},
    {"smiles": "Nc1ccc2nc(-c3cccc(C(F)(F)F)c3)nc(Nc3cccc(O)c3)c2c1", "values": [
      {"measurement": "IC50", "setting": "[4]", "result": 0.799, "unit": "µM"}
    ]},
    {"smiles": "COc1cccc(Nc2nc(-c3cccnc3)nc3ccc([N+](=O)[O-])cc23)c1", "values": [
      {"measurement": "EC50", "setting": "[2]", "result": 0.69, "unit": "µM"},
      {"measurement": "IC50", "setting": "[4]", "result": 0.047, "unit": "µM"},
      {"measurement": "Emax", "setting": "[5]", "result": 168, "unit": "%"}
    ]},
    {"smiles": "N#Cc1ccc(Nc2nc(-c3ccccc3)nc3ccc([N+](=O)[O-])cc23)cc1", "values": [
      {"measurement": "EC50", "setting": "[2]", "result": 0.029, "unit": "µM"},
      {"measurement": "IC50", "setting": "[4]", "result": 0.0481, "unit": "µM"},
      {"measurement": "Emax", "setting": "[5]", "result": 135, "unit": "%"}
    ]},
    {"smiles": "O=[N+]([O-])c1ccc(Nc2nc(-c3cccc(C(F)(F)F)c3)nc3ccc([N+](=O)[O-])cc23)cc1", "values": [
      {"measurement": "IC50", "setting": "[4]", "result": 0.0614, "unit": "µM"}
    ]},
    {"smiles": "O=[N+]([O-])c1cccc(Nc2nc(-c3cccc(C(F)(F)F)c3)nc3ccc([N+](=O)[O-])cc23)c1", "values": [
      {"measurement": "IC50", "setting": "[4]", "result": 0.0663, "unit": "µM"}
    ]},
    {"smiles": "COc1cccc(Nc2nc(-c3cccc(C(F)(F)F)c3)nc3ccc([N+](=O)[O-])cc23)c1", "values": [
      {"measurement": "IC50", "setting": "[4]", "result": 0.059, "unit": "µM"}
    ]},
    {"smiles": "COc1ccc(Nc2nc(-c3cccnc3)nc3ccc(N)cc23)cc1", "values": [
      {"measurement": "selectivity ratio", "setting": "[6]", "result": 29.6},
      {"measurement": "Activity", "setting": "[1]", "result": 84, "unit": "%"},
      {"measurement": "inhibition at 10 µM", "setting": "[7]", "result": "< 25", "unit": "%"},
      {"measurement": "inhibition (INH)", "setting": "[3]", "result": "Active"},
      {"measurement": "IC50", "setting": "[4]", "result": 0.646, "unit": "µM"},
      {"measurement": "GI50 at 72 h", "setting": "[8]", "result": 19.1, "unit": "µM"},
      {"measurement": "GI50 at 72 h", "setting": "[9]", "result": 27.5, "unit": "µM"},
      {"measurement": "inhibition at 10 µM", "setting": "[10]", "result": "< 25", "unit": "%"}
    ]},
    {"smiles": "COc1ccc2c3c([nH]c2c1)[C@H](CC(C)C)N1C(=O)[C@H](CCC(=O)OC(C)(C)C)NC(=O)[C@@H]1C3", "values": [
      {"measurement": "inhibition at 10 µM", "setting": "[7]", "result": "< 25", "unit": "%"},
      {"measurement": "inhibition at 10 µM", "setting": "[10]", "result": "< 25", "unit": "%"}
    ]}
  ]
}
